Measured values taken from ChEMBL document CHEMBL4251698, “Mitigating the Metabolic Liability of Carbonyl Reduction: Novel Calpain Inhibitors with P1' Extension” (ACS Med Chem Lett, 2018).

What was measured:
[1] = Inhibition of calpain in rat hippocampal slices assessed as reduction in NMDA-induced intracellular spectrin cleavage; format: cell-based
How it was run: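 Rat hippocampal slice cultures were challenged with NMDA. The read-out was prevention of intracellular spectrin cleavage, and IC50 values were derived.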

[2] = target: T1, Calpain-1 catalytic subunit (Homo sapiens, UniProt P07384); experiment: Inhibition of human erythrocyte calpain 1 using Suc-Leu-Tyr-AMC as substrate by fluorescence assay
T1 sequence (P07384 whole entry): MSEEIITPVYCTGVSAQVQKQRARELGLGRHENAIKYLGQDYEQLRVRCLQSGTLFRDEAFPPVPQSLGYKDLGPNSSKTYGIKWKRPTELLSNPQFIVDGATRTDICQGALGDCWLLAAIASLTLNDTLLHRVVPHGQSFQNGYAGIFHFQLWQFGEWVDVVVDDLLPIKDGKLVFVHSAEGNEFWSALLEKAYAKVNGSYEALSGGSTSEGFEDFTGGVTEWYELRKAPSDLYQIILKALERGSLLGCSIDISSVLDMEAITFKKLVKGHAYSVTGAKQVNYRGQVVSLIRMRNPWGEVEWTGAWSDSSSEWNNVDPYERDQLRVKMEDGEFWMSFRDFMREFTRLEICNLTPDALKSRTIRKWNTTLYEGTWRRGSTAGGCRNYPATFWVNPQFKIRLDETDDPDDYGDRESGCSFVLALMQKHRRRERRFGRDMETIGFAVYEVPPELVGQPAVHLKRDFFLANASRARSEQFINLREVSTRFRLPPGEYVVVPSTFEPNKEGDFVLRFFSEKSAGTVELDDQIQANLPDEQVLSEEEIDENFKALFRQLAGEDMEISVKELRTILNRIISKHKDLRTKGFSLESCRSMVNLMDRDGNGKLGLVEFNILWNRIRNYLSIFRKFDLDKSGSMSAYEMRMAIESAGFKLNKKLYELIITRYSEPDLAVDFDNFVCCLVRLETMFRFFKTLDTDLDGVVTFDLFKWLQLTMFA

[3] = Intrinsic clearance in cynomolgus monkey liver cytosol at 0.5 uM measured after 15 mins in presence of NADPH by spectrometric method; format: ADME, subcellular, Macaca fascicularis; settings: read-out: CLH
How it was run: (§1)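 Test compound incubated with monkey or human liver cytosol and percent parent lost over time followed. Intrinsic clearance calculated from this depletion, in µL/min/mg; ranges adjusted to hepatic plasma flow of the species.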

[4] = Intrinsic clearance in human liver cytosol at 0.5 uM measured after 15 mins in presence of NADPH by spectrometric method; format: ADME, subcellular; settings: read-out: CLH; how it was run: as §1
[5] = Clearance in rat hepatocytes; format: ADME, cell-based, Hepatocyte
[6] = Clearance in human hepatocytes; format: ADME, cell-based, Hepatocyte

| Compound | Ki [2] [nM] | further results |
| --- | --- | --- |
| CCONC(=O)C(=O)C(Cc1ccccc1)NC(=O)c1cccnc1-n1ccc(-c2ccccc2)n1 (stereo not given) | 110 | microsomal CLint at […], 0.5 µM [3]: < 1 µL/min/mg; microsomal CLint at […], 0.5 µM [4]: < 1 µL/min/mg; CLH [5]: 32 µL/min/mg; CLH [6]: 10 µL/min/mg |
| CN(C)CCONC(=O)C(=O)C(Cc1ccccc1)NC(=O)c1cccnc1-n1ccc(-c2ccccc2)n1 (stereo not given) | 1060 |  |
| N#CCNC(=O)C(=O)C(Cc1ccccc1)NC(=O)c1cccnc1-n1ccc(-c2ccccc2)n1 (stereo not given) | 950 |  |
| CC(C)ONC(=O)C(=O)C(Cc1ccccc1)NC(=O)c1cccnc1-n1ccc(-c2ccccc2)n1 (stereo not given) | 220 |  |
| O=C(NCCc1ccccc1)C(=O)C(Cc1ccccc1)NC(=O)c1cccnc1-n1ccc(-c2ccccc2)n1 (stereo not given) | 330 |  |
| O=C(NOCCN1CCOCC1)C(=O)C(Cc1ccccc1)NC(=O)c1cccnc1-n1ccc(-c2ccccc2)n1 (stereo not given) | 265 |  |
| CCCONC(=O)C(=O)C(Cc1ccccc1)NC(=O)c1cccnc1-n1ccc(-c2ccccc2)n1 (stereo not given) | 75 |  |
| O=C(NCc1ccccc1)C(=O)C(Cc1ccccc1)NC(=O)c1cccnc1-n1ccc(-c2ccccc2)n1 (stereo not given) | 110 |  |
| C=CCONC(=O)C(=O)C(Cc1ccccc1)NC(=O)c1cccnc1-n1ccc(-c2ccccc2)n1 (stereo not given) | 185 |  |
| O=C(NCc1nc2ccccc2o1)C(=O)C(Cc1ccccc1)NC(=O)c1cccnc1-n1ccc(-c2ccccc2)n1 (stereo not given) | 210 |  |

Second part, led by results:

| Ki [2] [nM] | Compound | further results |
| --- | --- | --- |
| 205 | O=C(NC1CC1)C(=O)C(Cc1ccccc1)NC(=O)c1cccnc1-n1ccc(-c2ccccc2)n1 (stereo not given) | IC50 [1]: 750 nM |
| 2600 | CC(C)NC(=O)C(=O)C(Cc1ccccc1)NC(=O)c1cccnc1-n1ccc(-c2ccccc2)n1 (stereo not given) |  |
| 550 | O=C(NCC1CC1)C(=O)C(Cc1ccccc1)NC(=O)c1cccnc1-n1ccc(-c2ccccc2)n1 (stereo not given) |  |
| > 5000 | CC1(NC(=O)C(=O)C(Cc2ccccc2)NC(=O)c2cccnc2-n2ccc(-c3ccccc3)n2)CC1 (stereo not given) |  |
| 150 | O=C(NOC1CCC1)C(=O)C(Cc1ccccc1)NC(=O)c1cccnc1-n1ccc(-c2ccccc2)n1 (stereo not given) |  |
| 490 | O=C(NC1CCC1)C(=O)C(Cc1ccccc1)NC(=O)c1cccnc1-n1ccc(-c2ccccc2)n1 (stereo not given) |  |
| 690 | CCNC(=O)C(=O)C(Cc1ccccc1)NC(=O)c1cccnc1-n1ccc(-c2ccccc2)n1 (stereo not given) |  |
| 90 | O=C(NOCC1CC1)C(=O)C(Cc1ccccc1)NC(=O)c1cccnc1-n1ccc(-c2ccccc2)n1 (stereo not given) |  |
| 120 | CONC(=O)C(=O)C(Cc1ccccc1)NC(=O)c1cccnc1-n1ccc(-c2ccccc2)n1 (stereo not given) | IC50 [1]: 2150 nM |
| 480 | CCCNC(=O)C(=O)C(Cc1ccccc1)NC(=O)c1cccnc1-n1ccc(-c2ccccc2)n1 (stereo not given) |  |
| 1350 | O=C(NC1CCCC1)C(=O)C(Cc1ccccc1)NC(=O)c1cccnc1-n1ccc(-c2ccccc2)n1 (stereo not given) |  |
| 470 | C=CCNC(=O)C(=O)C(Cc1ccccc1)NC(=O)c1cccnc1-n1ccc(-c2ccccc2)n1 (stereo not given) |  |
| 120 | O=C(NOC1CCCC1)C(=O)C(Cc1ccccc1)NC(=O)c1cccnc1-n1ccc(-c2ccccc2)n1 (stereo not given) |  |
| 380 | CNC(=O)C(=O)C(Cc1ccccc1)NC(=O)c1cccnc1-n1ccc(-c2ccccc2)n1 (stereo not given) |  |
